Bioassay records deposited in PubChem by several laboratories.
Furin inhibitor – inhibitors of human furin; P09958; purified furin, fluorogenic substrate cleavage; inhibition, % at 20 µM or 30 µM; 0.061% of 220,000 active; AID 463115; in the data active = inhibition above about 25%
FXIIa inh 1536 – inhibitors of human coagulation factor XIIa; P00748; purified FXIIa, Boc-QGR-AMC fluorogenic substrate, 2 h; inhibition, % at 5 µM; 0.3% of 220,000 active; in the data active = inhibition above about 40%;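 note: 0% = enzyme with no compound and 100% = blank without enzyme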
FXIa inh – factor XIa (human) inhibition. P03951. purified FXIa, Boc-Glu-Ala-Arg-AMC fluorogenic substrate. inhibition, % at 5 µM. 0.14% of 220,000 active;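 active = inhibition of at least 40%; inactive = inhibition below 40%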;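 note: fluorescence of freed AMC excited at 355 nm; 0% = enzyme without compound and 100% = no enzyme blank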
KLK5 inh – kallikrein 5 (human) inhibition. Q9Y337. recombinant hK5, fluorogenic AMC substrate cleavage. inhibition, % at 5 µM. 0.59% of 210,000 active;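 active = inhibition of 40% or more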;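 note: 0% = enzyme controls without compound and 100% = no-enzyme blanks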
Thrombin inh – inhibitors of human thrombin | P00734 | alpha-thrombin, Boc-VPR-AMC fluorogenic substrate cleavage | inhibition, % at 5 µM | 0.26% of 220,000 active | AID 1046;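 active = inhibition at or above 40%; inactive = inhibition below 40%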;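 note: 0% = enzyme with no compound and 100% = wells without enzyme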
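System: Human alpha-thrombin protein | Medium: pH 7.5 Tris (50 mM) with NaCl 150 mM, Tween 20 0.05% | Times: Enzyme reaction carried out at room temperature | Detection: AMC fluorescence, 355/460 nm | Evaluation: Percent inhibition scaled between no-compound controls and no-enzyme blanks | Benchmarks: Enzyme without compound as high, wells lacking enzyme as low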
PERK inhibitor – blocks human PERK kinase. CHO PERK-DD fusion, SEAP luminescence translation reporter. 0.17% of 220,000 active. inhibition, % at 5.6 µM. AID 1416. Q9NZJ5;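 active = inhibition above the mean inhibition of all tested compounds plus 3 SD, set separately per screening campaign, cut at about 2.9% in these data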;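 note: PERK kinase domain activated by AP20187 dimerizer at 100 nM; 0% = DMSO with dimerizer and 100% = rapamycin at 8.4 µM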
Target sequence (Q9NZJ5 whole entry, looked up, the tested form may be a part): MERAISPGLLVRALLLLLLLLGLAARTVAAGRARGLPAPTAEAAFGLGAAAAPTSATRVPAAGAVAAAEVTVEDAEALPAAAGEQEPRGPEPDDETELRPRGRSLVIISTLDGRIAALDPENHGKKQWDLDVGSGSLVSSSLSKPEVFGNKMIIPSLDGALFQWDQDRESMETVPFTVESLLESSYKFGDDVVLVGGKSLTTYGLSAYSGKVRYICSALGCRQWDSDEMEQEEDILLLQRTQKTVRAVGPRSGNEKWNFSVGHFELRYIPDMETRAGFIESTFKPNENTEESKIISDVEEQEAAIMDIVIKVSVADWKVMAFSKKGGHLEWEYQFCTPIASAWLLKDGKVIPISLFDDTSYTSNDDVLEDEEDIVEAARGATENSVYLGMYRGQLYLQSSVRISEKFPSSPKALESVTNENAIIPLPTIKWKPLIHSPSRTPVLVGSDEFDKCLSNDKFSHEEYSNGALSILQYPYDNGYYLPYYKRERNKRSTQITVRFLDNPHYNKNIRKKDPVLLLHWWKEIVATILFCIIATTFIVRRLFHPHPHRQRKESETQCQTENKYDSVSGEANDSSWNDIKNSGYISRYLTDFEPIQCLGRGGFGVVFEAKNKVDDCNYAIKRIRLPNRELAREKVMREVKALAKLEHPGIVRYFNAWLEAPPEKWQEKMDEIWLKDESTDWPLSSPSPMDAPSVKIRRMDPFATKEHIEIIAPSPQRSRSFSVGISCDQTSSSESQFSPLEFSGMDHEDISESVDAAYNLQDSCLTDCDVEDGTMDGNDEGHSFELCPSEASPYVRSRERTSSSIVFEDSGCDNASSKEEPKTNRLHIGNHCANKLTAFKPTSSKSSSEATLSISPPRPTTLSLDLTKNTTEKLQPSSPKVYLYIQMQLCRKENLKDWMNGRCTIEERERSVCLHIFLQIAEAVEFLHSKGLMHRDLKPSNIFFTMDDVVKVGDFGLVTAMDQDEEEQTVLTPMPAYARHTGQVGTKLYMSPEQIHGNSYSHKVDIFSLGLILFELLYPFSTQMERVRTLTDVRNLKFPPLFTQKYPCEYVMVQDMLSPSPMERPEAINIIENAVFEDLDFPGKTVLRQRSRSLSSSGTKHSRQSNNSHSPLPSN
Active calls of the source: *; . = no result shown. A selection: hits, their analogues and other compounds. The true share with any hit is near 1.2%.

SMILES	Furin inhibitor	FXIIa inh 1536	FXIa inh	KLK5 inh	Thrombin inh	PERK inhibitor
Cc1ccnc(NS(=O)(=O)c2ccc(NC(=O)C3C4C=CC(C4)C3C(=O)O)cc2)n1 (stereo not given)	-11	0	-4	.	-4	2
CN(C)S(=O)(=O)c1ccc(C(=O)Oc2cc(=O)[nH]c3ccccc23)cc1	-19	27	10	12	40*	1
COC(c1ccccc1)c1nnc(CCC(=O)N(C)CCOc2ccccc2)o1 (stereo not given)	-5	25	7	15	-1	0
CCOC(=O)c1cnc2c(ccc3ccccc32)c1NCCO	-5	4	-4	-12	-1	-1
CSc1c(CC(=O)NCCO)n(C)c2ccccc12	4	18	3	51*	13	1
O=C(c1cc(Cl)nc2ccccc12)N1CCc2ccccc2C1	-11	30	42*	26	3	0
CN(C)c1ccc(/C=C(\C#N)C(=O)NCc2ccco2)cc1	-5	7	4	-13	-9	0
CC(CC(=O)NC1CCCC1)c1ccccc1 (stereo not given)	-5	26	2	60*	15	1
CCOC(=O)c1cnc(-c2ccccc2)nc1Oc1cccc(Cl)c1	-11	1	6	3	-2	1
C=CCn1c(N2CCOCC2)nc2c1c(=O)[nH]c(=O)n2C	-16	2	-6	7	-3	1
Clc1cc(Cl)c(OCc2nc(-c3ccccn3)no2)cc1Cl	-11	-7	-1	1	-15	2
O=C(/C=C/c1ccccc1)NNC1=NS(=O)(=O)c2ccccc21	-23	3	-2	-1	-10	1
Cc1ccc(C)c(N2C(=O)CN=C2Nc2ccccc2Cl)c1	25*	5	5	3	-3	0
Cc1ccc(/C=c2\sc3nc(-c4ccco4)nn3c2=O)o1	-2	8	3	1	3	1
CC(O)C1CCC2C3CC[C@H]4CC(O)CCC4(C)C3CC3(OCCO3)C12C (stereo not given in full)	-12	27	10	138*	17	-1
O=C(CN1C(=O)c2cccc3cccc1c23)NCc1ccc2c(c1)OCO2	-11	105*	2	41*	20	0
CS(=O)(=O)N(Cc1ccco1)CC(O)Cn1c2ccccc2c2ccccc21 (stereo not given)	-13	2	13	44*	38	0
C=CCOC(=O)C1=C(C)Nc2[nH]c(=O)[nH]c(=O)c2C1c1ccccc1 (stereo not given)	-8	25	67*	19	10	0
O=C(Cc1ccccc1[N+](=O)[O-])Nc1ccccc1C(=O)N1CCCC1	-9	85*	31	19	9	0
COc1ccc2nc(NC(=O)C3COc4ccccc4O3)sc2c1 (stereo not given)	-18	11	0	-8	-6	0
COC(=O)CN1C(=O)C(O)(CC(=O)c2ccc(Cl)cc2)c2ccccc21 (stereo not given)	-17	9	7	8	41*	1
COCC(=O)n1nc(-c2ccc(C)cc2)nc1NCc1ccc(F)cc1	-21	-6	-6	-17	79*	2
CCCCCOC(=O)Nc1nnc(CCCCC)s1	-5	47*	4	-21	-8	1
O=C(COC(=O)/C=C/c1ccco1)NCc1ccc2c(c1)OCO2	-25	6	-2	-4	-8	0
COC(=O)c1c(NC(=O)C(C)(C)C)csc1C	-15	7	-1	-3	2	-1
SMILES	Furin inhibitor	FXIIa inh 1536	FXIa inh	KLK5 inh	Thrombin inh	PERK inhibitor
COCCCn1cc(C(=O)c2ccccc2OCC(=O)Nc2cccc(F)c2)cc(C#N)c1=O	-23	2	-6	-4	10	0
O=C(Oc1ccc(Cl)c2cccnc12)c1ccco1	-18	52*	-5	-4	-3	-1
CCNC(=S)NNC(=O)C1CCCCC1	-23	17	1	-8	2	2.9*
Cc1ccc(N(CC(O)Cn2c3ccccc3c3ccccc32)S(C)(=O)=O)cc1 (stereo not given)	-21	0	4	-3	-1	-1
c1ccc(CCC2CCCCN2Cc2nc(-c3ccc4c(c3)OCO4)no2)nc1 (stereo not given)	1	12	14	.	0	0
O=C(CSc1nnc2ccccn12)N1CCc2ccccc21	-19	6	0	5	-1	1
CCc1ccccc1NC(=S)N=Nc1c(O)n(C)c2ccc(S(=O)(=O)N3CCOCC3)cc12	-11	14	9	-24	12	-1
CCN(CC)c1ccc(/C=C(\C#N)C(=O)NCc2ccco2)cc1	6	18	5	64*	13	-1
Cc1cc(Br)c2[nH]c3c(c2c1)CCCC3=O	-13	54*	31	0	3	-1
CC(C)C(NC(=O)CC12CC3CC(CC(C3)C1)C2)C(=O)O (stereo not given)	-14	47*	15	6	0	1
Cc1ccccc1-n1cnc2cc(NCc3cccs3)ccc21	-23	19	12	40*	41*	-1
CN(C(=O)COC(=O)c1nc(Cl)c(Cl)c(Cl)c1Cl)C1CCS(=O)(=O)C1 (stereo not given)	-10	2	-3	-5	2	0
Cc1c(NC(=O)CN2CCCc3ccccc32)c(=O)n(-c2ccccc2)n1C	-11	15	0	144*	17	0
Cc1nn(-c2ccc(Cl)nn2)c(=O)c2ccccc12	-23	4	-5	-2	-6	1
O=C(N/N=C/c1ccncc1)c1ccccc1	1	23	-10	12	3	3.6*
Cc1cc(C(F)(F)F)c(C#N)c(SCC(=O)NC(C)(C)C)n1	-12	36	16	42*	8	-1
C=CCNC(=S)N/N=C/c1ccc(C)cc1C	-15	7	3	-1	-3	2
COc1cc(CNC(C)(C)CO)ccc1OCC(=O)Nc1ccc(Br)cc1	-20	9	-7	42*	3	0
CCOC(=O)CNC(=O)Nc1cccc(Cl)c1C	0	10	0	-23	3	0
Cc1c(NC(=O)CSCc2ccc(Br)cc2)c(=O)n(-c2ccccc2)n1C	-7	2	-5	1	-9	0
CCc1ccc(NC(=O)c2c(C(=O)Nc3ccccc3)sc3nc(C)cc(=O)n23)cc1	-18	8	-2	1	-3	0
COC(=O)c1nc(NC(=O)c2ccccc2Cl)n[nH]1	-17	82*	7	48*	.	2
CC1(C)CC(=O)C=C(NCC(=O)O)C1	-8	23	9	5	1	0
CCCCNS(=O)(=O)c1ccc2nc(-c3cccnc3)cc(C(=O)NC3CCCC3)c2c1	-21	11	0	-3	2	1
O=C(CS(=O)(=O)c1c[nH]c2ccccc12)N1CCc2ccccc21	-29	10	3	4	3	0
COc1cc2ccccc2cc1C(=O)NC(=S)Nc1cc(C(=O)O)ccc1C	-11	99*	-1	-4	-15	0
COc1ccc(CCNC(=O)c2cc3c(C)nccc3[nH]c2=O)cc1OC	-19	6	-1	.	-3	2
